The values below come from ChEMBL document CHEMBL5705892, “MK-2206, an allosteric Akt inhibitor, enhances antitumor efficacy by standard chemotherapeutic agents or molecular targeted drugs in vitro and in vivo” (Mol Cancer Ther, 2010).

The structures appear in SMILES notation. Calls of active or inactive are those of the source. No cut-off for these calls is given here.

For one data set, the system named is NCI-H23. As to the kind of experiment: Antiproliferative activity against human NCI-H23 cells assessed as reduction in cell proliferation measured after 72 hrs by celltiter-glo assay. The format is functional, cell-based. The conditions noted are these: NCI-H23, 72 h. In short, it runs like this: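 Cells in RPMI 1640 with 10% heat-inactivated FBS at 37°C and 5% CO₂ were seeded at 2 to 3 × 10³ per well. […] Growth was read as cellular ATP by CellTiter-Glo.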

The subject of data set [1] is HCC1954. Put plainly: Synergistic antiproliferative activity against human HCC1954 cells assessed as combination index at ED50 measured after 72 hrs in presence of lapatinib by celltiter-glo assay. It counts as functional. In short, it runs like this: (§1)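 Cells grown in RPMI 1640 with 10% heat-inactivated FBS at 37°C, 5% CO₂. Seeded at 2 to 3 × 10³ per well; drugs added 24 h later. […] Viability read as cellular ATP by CellTiter-Glo. CI calculated by Chou–Talalay from median-effect plots at ED50, ED75 and ED90.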

The next data set deals with NCI-H292. As to the kind of experiment: Synergistic antiproliferative activity against human NCI-H292 cells assessed as combination index at ED75 measured after 72 hrs in presence of erlotinib by celltiter-glo assay. It counts as functional.
The test system of data set [2] is HCC70. Put plainly: Synergistic antiproliferative activity against human HCC70 cells assessed as combination index at ED90 measured after 72 hrs in presence of lapatinib by celltiter-glo assay. The format is functional. In short, it runs like this:
as §1

Data set [3] deals with RAC-alpha serine/threonine-protein kinase (Homo sapiens) (UniProt P31749). Put plainly: Inhibition of AKT in human A-431 cells assessed as reduction in AKT phosphorylation at S473 residue at 5 umol/L measured after 5 hrs by Western blot analysis. The format is cell-based. The conditions noted are these: dose 5.0 µmol/L. In short, it runs like this:
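Cells were lysed in Tris-HCl pH 7.5, 150 mM NaCl, 1% Triton X-100 with protease and phosphatase inhibitors. Lysates were run on SDS-PAGE, transferred to nitrocellulose and probed with phospho-specific antibodies.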

For data set [4] the target is unchanged. Put plainly: Inhibition of AKT in human HCC827 cells assessed as reduction in AKT phosphorylation at S473 residue at 5 umol/L measured after 5 hrs by Western blot analysis. The conditions noted are these: dose 5.0 µmol/L. It counts as cell-based.
Data set [5] in a line: In vivo inhibition of ERK phosphorylation at T202/Y204 residues in human NCI-H292 cells xenografted mouse at 120 mg/kg, po administered as single dose measured after 12 hrs by Western blot analysis relative to control. It counts as functional.
Data set [6] can be described thus: Toxicity in human NCI-H292 cells xenografted CD-1 mouse assessed as death at 360 mg/kg, po administered once a week for 2 weeks and measured during compound dosing. The format is organism-based. Conditions: in vivo, 336 h. In short, it runs like this: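 NCI-H292 cells in 50% Matrigel/PBS injected s.c. into flank of female CD1-nude mice; dosing began after 2 wk at mean tumour 0.2 cm³, n = 5/group. […] Body weight and signs monitored; treatment ended day 16.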

The subject of data set [7] is HCC1954. Put plainly: Synergistic antiproliferative activity against human HCC1954 cells assessed as combination index at ED50 treated 24 hrs prior to lapatinib and measured after 72 hrs by celltiter-glo assay. The format is functional. The conditions noted are these: time 96 hrs.
The subject of the next data set is SK-OV-3. As to the kind of experiment: Synergistic antiproliferative activity against human SK-OV-3 cells assessed as combination index at ED75 treated 24 hrs prior to lapatinib and measured after 72 hrs by celltiter-glo assay. The format is functional. The conditions noted are these: time 96 hrs.
Data set [8] relates to HCC70. Put plainly: Synergistic antiproliferative activity against human HCC70 cells assessed as combination index at ED75 measured after 96 hrs in presence of lapatinib by celltiter-glo assay. It counts as functional.
Data set [9] has as its system HCC70. Put plainly: Synergistic antiproliferative activity against human HCC70 cells assessed as combination index at ED90 measured after 96 hrs in presence of lapatinib by celltiter-glo assay. The format is functional.
The next data set deals with BT-474. As to the kind of experiment: Synergistic antiproliferative activity against human BT-474 cells assessed as combination index at ED90 preincubated for 24 hrs followed by compound washout and subsequent docetaxel addition and measured after 72 hrs by celltiter-glo assay. The format is functional. In short, it runs like this:
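Sequential schedule. Cells were seeded at 2 to 3 × 10³ per well in RPMI 1640 with 10% FBS and dosed 24 h after plating. They were exposed to the Akt inhibitor for 24 h, washed free of it, then given docetaxel for a further 72 h. Fixed concentration ratios spanned each agent's IC₅₀. ATP was read by CellTiter-Glo, and Chou–Talalay CI was calculated at ED50, ED75 and ED90.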

The test system of data set [10] is HCC70. As to the kind of experiment: Synergistic antiproliferative activity against human HCC70 cells assessed as combination index at ED75 measured after 72 hrs in presence of docetaxel by celltiter-glo assay. The format is functional. In short, it runs like this:
as §1

Data set [11] relates to HCC70. Put plainly: Synergistic antiproliferative activity against human HCC70 cells assessed as combination index at ED90 measured after 72 hrs in presence of docetaxel by celltiter-glo assay. It counts as functional. In short, it runs like this:
as §1

The next data set relates to MDA-MB-468. Put plainly: Synergistic antiproliferative activity against human MDA-MB-468 cells assessed as combination index at ED90 measured after 72 hrs in presence of docetaxel by celltiter-glo assay. The format is functional.
Data set [12] in a line: Toxicity in human PC-3 cells xenografted CD1 nude mouse assessed as body weight loss at 120 mg/kg, po administered 3 times per week for 2 weeks starting 24 hrs post docetaxel treatment and measured during compound dosing relative to control. The conditions noted are these: in vivo, 336 h. The format is organism-based. In short, it runs like this: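 Male CD1-nude mice with s.c. PC-3 tumours (50% Matrigel/50% PBS, left flank), randomized at mean 0.2 cm³, n=5/group, treated from 25 d post-implant. Body weight monitored versus vehicle-only controls.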

Another data set concerns A2780. As to the kind of experiment: Synergistic antiproliferative activity against human A2780 cells assessed as combination index at ED90 measured after 72 hrs in presence of carboplatin by celltiter-glo assay. It counts as functional. In short, it runs like this: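 Cells were seeded at 2–3 × 10³ per well in RPMI 1640 with 10% FBS. At 24 h, MK-2206 and the partner drug were added simultaneously at constant concentration ratios spanning each agent's IC₅₀, for 72 h. Growth was read as cellular ATP by CellTiter-Glo. CI was taken from median-effect plots of each agent alone and in combination (Chou–Talalay), at ED₅₀, ED₇₅ and ED₉₀.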

Data set [13] can be described thus: Toxicity in human NCI-H460 cells xenografted CD1 nude mouse assessed as body weight loss at 120 mg/kg, po administered 3 times per week for 2 weeks measured on day 14 to 16 in presence of gemcitabine. The format is organism-based. Conditions: in vivo, 336 h, time 14-16 day. In short, it runs like this:
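NCI-H460 cells in 50% Matrigel/PBS injected s.c. into flank of CD1-nude mice; randomized at mean tumour 0.2 cm³ (n = 5). MK-2206 in 30% Captisol, 120 mg/kg p.o. days 0, 2, 4, 7, 9, 11. Carboplatin 50 mg/kg i.v. in saline days 0 and 7 (from day 12 after implant), or gemcitabine 100 mg/kg i.v. in saline days 0 and 7 (from day 8). Body weight monitored.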

A further data set relates to NCI-H1993. Put plainly: Induction of apoptosis in human NCI-H1993 cells assessed as fold induction of capsase-3/7 activity measured after 24 to 48 hrs in presence of carboplatin by caspase-glo 3/7 assay. It counts as functional. The conditions noted are these: time 24-48 hrs.
The next data set concerns NCI-H661. Put plainly: Induction of apoptosis in human NCI-H661 cells assessed as fold induction of capsase-3/7 activity measured after 24 to 48 hrs in presence of carboplatin by caspase-glo 3/7 assay. It counts as functional. Conditions: time 24-48 hrs.
In another data set the test system is NCI-H441. As to the kind of experiment: Induction of apoptosis in human NCI-H441 cells assessed as fold induction of capsase-3/7 activity measured after 24 to 48 hrs in presence of gemcitabine by caspase-glo 3/7 assay. It counts as functional. Conditions: time 24-48 hrs.

Sequence of RAC-alpha serine/threonine-protein kinase (Homo sapiens) (P31749 whole entry): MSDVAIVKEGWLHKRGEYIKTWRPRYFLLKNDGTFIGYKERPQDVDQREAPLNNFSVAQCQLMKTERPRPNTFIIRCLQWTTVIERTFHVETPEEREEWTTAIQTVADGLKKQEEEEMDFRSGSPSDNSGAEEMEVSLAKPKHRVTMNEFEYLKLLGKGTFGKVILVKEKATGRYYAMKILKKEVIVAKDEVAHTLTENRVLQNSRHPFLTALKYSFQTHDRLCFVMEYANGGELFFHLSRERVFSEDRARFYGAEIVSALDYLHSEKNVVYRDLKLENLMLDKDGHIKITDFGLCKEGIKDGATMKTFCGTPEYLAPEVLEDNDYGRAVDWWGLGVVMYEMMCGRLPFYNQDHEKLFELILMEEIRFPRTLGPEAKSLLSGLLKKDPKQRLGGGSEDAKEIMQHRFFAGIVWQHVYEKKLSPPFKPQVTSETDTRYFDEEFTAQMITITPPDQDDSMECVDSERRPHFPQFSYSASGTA

Take `Cl.NC1(c2ccc(-c3nc4ccn5c(=O)[nH]nc5c4cc3-c3ccccc3)cc2)CCC1`: in the data set with NCI-H23, the IC50 came to 14.1 µM. The CI50 in the data set on HCC1954 [1] and in the data set on HCC1954 [7] was 0.18 each time. Besides, the CI75 came to 0.31 with NCI-H292, 0.18 in the data set on SK-OV-3, 0.18 with HCC70 [8] and 0.7 in the data set with HCC70 [10]. Also, the CI90 turned out to be 0.2 in the data set with HCC70 [2]; 0.18 in the data set with HCC70 [9]; 1.6 in the data set with BT-474; 0.5 with HCC70 [11]; 0.9 in the data set on MDA-MB-468; 0.38 in the data set on A2780. Moreover, the inhibition entry in [3] and in data set [4] was “Active” in each case. Also, in data set [5], testing at 120 mg/kg gave an inhibition in vivo of 27.7%. Moreover, the values for the Activity entry in [6], in [12] and in data set [13] were “Non-Toxic”, 9% and “Non-Toxic”, respectively. Besides, the “fold change (FC)” value with NCI-H1993 was 1.2; in the data set with NCI-H661, 2; in the data set with NCI-H441, 2.3.
